Calls of active or inactive are those of the source. The calls are words filed in the database; no cut-off is given here. Where only a bound is given, the exact number is not on record here.

In assay [1] the target is T1, Protein cereblon/3-hydroxy-3-methylglutaryl-coenzyme A reductase (Cricetulus griseus) (UniProt P00347+G3H338). As to the kind of experiment: Protac activity at CRBN/HMGCR in Insig-1/Insig-2 deficient Chinese hamster SRD15 cells assessed as induction of HMGCR degradation at 0.01 to 1 uM after 16 hrs by immunoblotting analysis. The procedure, abridged: (§1)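 SRD15 cells treated with compound at varying concentrations for 16 h, final DMSO ≤0.1%; RIPA lysates (Lowry protein) immunoblotted for HMGCR, densitometry normalized to actin, DMSO set to 1; DC50 = concentration giving 50% loss versus DMSO, fitted to dose-response curve, mean of 3 independent experiments.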

Assay [2] deals with T2, Protein cereblon/3-hydroxy-3-methylglutaryl-coenzyme A reductase (Cricetulus griseus, UniProt P00347+G3H338).
T2 sequence (P00347 whole entry): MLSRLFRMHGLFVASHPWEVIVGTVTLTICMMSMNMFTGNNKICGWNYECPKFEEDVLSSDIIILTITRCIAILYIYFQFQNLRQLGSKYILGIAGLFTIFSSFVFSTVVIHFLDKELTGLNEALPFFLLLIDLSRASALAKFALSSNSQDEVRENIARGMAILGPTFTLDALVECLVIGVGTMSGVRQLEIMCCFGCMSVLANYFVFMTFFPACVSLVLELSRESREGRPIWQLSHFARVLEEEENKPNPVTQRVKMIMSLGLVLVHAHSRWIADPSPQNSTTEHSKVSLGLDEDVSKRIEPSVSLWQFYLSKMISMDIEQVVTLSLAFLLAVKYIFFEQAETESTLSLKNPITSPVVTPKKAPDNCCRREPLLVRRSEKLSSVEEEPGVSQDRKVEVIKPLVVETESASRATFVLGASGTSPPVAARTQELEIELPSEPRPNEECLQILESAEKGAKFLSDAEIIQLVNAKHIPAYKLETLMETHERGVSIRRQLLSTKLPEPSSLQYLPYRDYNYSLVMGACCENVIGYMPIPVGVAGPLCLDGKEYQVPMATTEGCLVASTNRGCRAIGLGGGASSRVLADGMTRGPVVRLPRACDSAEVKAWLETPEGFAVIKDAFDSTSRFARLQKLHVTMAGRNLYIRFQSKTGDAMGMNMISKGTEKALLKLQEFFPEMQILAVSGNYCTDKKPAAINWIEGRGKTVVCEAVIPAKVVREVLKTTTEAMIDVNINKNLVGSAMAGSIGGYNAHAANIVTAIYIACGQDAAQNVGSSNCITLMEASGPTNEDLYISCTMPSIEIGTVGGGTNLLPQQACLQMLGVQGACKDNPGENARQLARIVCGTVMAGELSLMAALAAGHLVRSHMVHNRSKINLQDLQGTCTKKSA
T2 sequence (G3H338 whole entry): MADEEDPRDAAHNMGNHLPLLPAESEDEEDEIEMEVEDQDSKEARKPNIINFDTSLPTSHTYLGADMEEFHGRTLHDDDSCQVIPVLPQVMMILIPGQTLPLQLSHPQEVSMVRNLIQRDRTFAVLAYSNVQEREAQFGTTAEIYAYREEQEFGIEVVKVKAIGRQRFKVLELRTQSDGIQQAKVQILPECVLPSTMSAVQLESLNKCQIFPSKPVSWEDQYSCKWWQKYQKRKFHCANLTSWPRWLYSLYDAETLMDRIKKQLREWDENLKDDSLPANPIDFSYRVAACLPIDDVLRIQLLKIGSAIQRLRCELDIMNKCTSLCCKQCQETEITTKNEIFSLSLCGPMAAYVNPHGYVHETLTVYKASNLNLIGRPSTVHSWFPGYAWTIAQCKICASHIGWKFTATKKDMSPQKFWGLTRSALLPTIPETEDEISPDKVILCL
The experiment in a line: Protac activity at CRBN/HMGCR in Insig-1/Insig-2 deficient Chinese hamster SRD15 cells assessed as induction of HMGCR degradation after 16 hrs by immunoblotting analysis. The procedure, abridged: as §1
In general terms: In western blotting, separated proteins are transferred to a membrane and probed.

For assay [3], the target named is T1, Protein cereblon/3-hydroxy-3-methylglutaryl-coenzyme A reductase (Cricetulus griseus). The experiment in a line: Protac activity at CRBN/HMGCR in Insig-1/Insig-2 deficient Chinese hamster SRD15 cells assessed as induction of HMGCR degradation at 3 uM after 16 hrs by immunoblotting analysis. The procedure, abridged: as §1
In assay [4] the target is T3, Sterol regulatory element-binding protein 2 (Mus musculus) (UniProt Q3U1N2).
T3 sequence (whole entry): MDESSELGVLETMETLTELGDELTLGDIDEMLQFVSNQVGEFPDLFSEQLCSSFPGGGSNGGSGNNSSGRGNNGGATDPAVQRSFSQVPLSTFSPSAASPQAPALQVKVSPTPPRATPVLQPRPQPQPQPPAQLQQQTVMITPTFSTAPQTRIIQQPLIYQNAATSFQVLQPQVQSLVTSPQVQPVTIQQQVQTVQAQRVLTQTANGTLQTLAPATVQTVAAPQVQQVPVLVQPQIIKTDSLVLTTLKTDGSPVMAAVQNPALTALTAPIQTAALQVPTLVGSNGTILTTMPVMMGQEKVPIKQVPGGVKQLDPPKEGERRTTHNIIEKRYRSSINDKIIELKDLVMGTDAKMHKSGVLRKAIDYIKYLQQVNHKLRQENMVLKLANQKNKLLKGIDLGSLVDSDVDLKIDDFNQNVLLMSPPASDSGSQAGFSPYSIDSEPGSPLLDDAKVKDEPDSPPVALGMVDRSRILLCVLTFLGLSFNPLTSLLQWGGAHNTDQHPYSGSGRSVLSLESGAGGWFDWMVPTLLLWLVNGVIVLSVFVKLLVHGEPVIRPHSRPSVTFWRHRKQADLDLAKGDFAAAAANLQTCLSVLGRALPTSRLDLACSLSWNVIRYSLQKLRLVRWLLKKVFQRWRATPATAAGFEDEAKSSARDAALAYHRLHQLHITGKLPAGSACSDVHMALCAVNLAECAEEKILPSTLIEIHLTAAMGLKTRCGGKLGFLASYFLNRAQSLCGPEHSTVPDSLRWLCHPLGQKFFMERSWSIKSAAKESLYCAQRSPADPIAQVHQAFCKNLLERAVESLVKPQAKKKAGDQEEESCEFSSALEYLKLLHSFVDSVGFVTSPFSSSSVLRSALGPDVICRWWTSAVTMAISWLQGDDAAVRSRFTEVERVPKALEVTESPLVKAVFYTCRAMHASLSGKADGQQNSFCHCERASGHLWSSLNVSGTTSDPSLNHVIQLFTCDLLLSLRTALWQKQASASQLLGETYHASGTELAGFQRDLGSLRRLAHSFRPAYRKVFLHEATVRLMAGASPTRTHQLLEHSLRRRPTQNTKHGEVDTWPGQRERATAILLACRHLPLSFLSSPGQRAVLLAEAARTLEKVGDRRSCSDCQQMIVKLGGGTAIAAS
As to the kind of experiment: Activation of SREBP2 pathway in mouse primary hepatocytes assessed as increase in HMGCR mRNA expression at 0.01 to 1 uM afer 16 hrs by quantitative real-time PCR analysis. In kind it is cell-based. On the technique in general: Real-time PCR tracks product formation cycle by cycle.

In assay [5] the target is T3, Sterol regulatory element-binding protein 2 (Mus musculus). The experiment in a line: Activation of SREBP2 pathway in mouse primary hepatocytes assessed as increase in LDLR mRNA expression at 0.01 to 1 uM afer 16 hrs by quantitative real-time PCR analysis. In kind it is cell-based.
Assay [6] has as its target T4, Thioredoxin domain-containing protein 11 (Homo sapiens) (UniProt Q6PKC3).
T4 sequence (whole entry): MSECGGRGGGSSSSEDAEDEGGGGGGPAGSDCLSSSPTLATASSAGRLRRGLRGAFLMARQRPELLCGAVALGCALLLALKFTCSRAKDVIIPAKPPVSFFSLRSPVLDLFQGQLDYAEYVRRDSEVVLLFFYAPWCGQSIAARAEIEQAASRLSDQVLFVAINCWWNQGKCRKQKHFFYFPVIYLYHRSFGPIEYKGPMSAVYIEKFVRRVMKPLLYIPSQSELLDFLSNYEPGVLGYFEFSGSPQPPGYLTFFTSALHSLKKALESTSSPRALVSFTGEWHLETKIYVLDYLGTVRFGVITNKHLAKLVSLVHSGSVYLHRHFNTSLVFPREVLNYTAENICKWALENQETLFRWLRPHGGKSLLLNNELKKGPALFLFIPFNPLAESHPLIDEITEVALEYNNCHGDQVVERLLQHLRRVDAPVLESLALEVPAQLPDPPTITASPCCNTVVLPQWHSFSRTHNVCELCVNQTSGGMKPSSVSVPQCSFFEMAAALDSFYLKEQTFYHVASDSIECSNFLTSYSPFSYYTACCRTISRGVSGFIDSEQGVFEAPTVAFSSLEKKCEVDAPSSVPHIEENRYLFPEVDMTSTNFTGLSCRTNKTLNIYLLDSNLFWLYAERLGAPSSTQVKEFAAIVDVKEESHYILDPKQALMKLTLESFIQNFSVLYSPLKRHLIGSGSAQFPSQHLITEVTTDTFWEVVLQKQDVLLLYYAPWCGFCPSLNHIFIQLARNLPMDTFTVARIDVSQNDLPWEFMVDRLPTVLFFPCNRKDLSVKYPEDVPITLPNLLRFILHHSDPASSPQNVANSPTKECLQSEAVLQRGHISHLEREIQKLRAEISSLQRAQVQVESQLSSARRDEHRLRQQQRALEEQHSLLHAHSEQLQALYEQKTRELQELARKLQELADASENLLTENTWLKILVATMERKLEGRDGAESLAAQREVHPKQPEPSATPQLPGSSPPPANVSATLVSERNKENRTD
As to the kind of experiment: Activation of TXNDC11 (unknown origin).

In assay [7] the test system is Huh-7. The experiment in a line: Inhibition of cholesterol biosynthesis in human HuH7 cells preincubated for 14 hrs and followed by addition of 14C-acetate and measured after 2 hrs by TL method. In kind it is functional, cell-based. The procedure, abridged: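 Sterol-depleted Huh7 cells (Medium B plus 5% lipoprotein-deficient serum) treated at varying concentrations for 14 h, pulse-labelled with ¹⁴C-acetate 1 μCi/μL for 2 h, washed, lysed in 0.1 M NaOH; lipids separated by TLC, ¹⁴C-cholesterol read by phosphorimager, DMSO set to 1.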

As to `C#CCCCOc1cccc(-c2c(C(=O)Nc3ccccc3)c(C(C)C)n(CC[C@@H](O)C[C@@H](O)CC(=O)O)c2-c2ccc(F)cc2)c1`, the result in assay [1] was inactive.

With `CC(C)c1c(C(=O)Nc2ccccc2)c(-c2cccc(OCCCc3cn(CCOCCOCCOCCOCCNc4ccc5c(c4)C(=O)N(C4CCC(=O)NC4=O)C5=O)nn3)c2)c(-c2ccc(F)cc2)n1CC[C@@H](O)C[C@@H](O)CC(=O)O` (stereo partly drawn), the 50% degradation concentration (DC50) in assay [2] is 300 nM. In assay [3], the result was inactive.

For the compound `CC(C)c1c(C(=O)Nc2ccccc2)c(-c2cccc(OCCCc3cn(CCCCCCCNc4cccc5c4C(=O)N(C4CCC(=O)NC4=O)C5=O)nn3)c2)c(-c2ccc(F)cc2)n1CC[C@@H](O)C[C@@H](O)CC(=O)O` (stereo partly drawn), the half-maximal degradation concentration (DC50) in assay [2] is 200 nM. Further, the result in assay [4] and in assay [5] was Active.

On to `C#CCOc1cccc(-c2c(C(=O)Nc3ccccc3)c(C(C)C)n(CC[C@@H](O)C[C@@H](O)CC(=O)O)c2-c2ccc(F)cc2)c1`, for which the outcome in assay [1] was inactive.

Consider `C#CCCCCOc1cccc(-c2c(C(=O)Nc3ccccc3)c(C(C)C)n(CC[C@@H](O)C[C@@H](O)CC(=O)O)c2-c2ccc(F)cc2)c1`, for which the outcome in assay [1] was inactive.

`CC(C)c1c(C(=O)Nc2ccccc2)c(-c2cccc(OCCCCCc3cn(CCCCCCCNc4cccc5c4C(=O)N(C4CCC(=O)NC4=O)C5=O)nn3)c2)c(-c2ccc(F)cc2)n1CC[C@@H](O)C[C@@H](O)CC(=O)O` (stereo partly drawn): the DC50 in assay [2] came to 400 nM. The result in assay [4] and in assay [5] was Active.

Turning to `CC(C)c1c(C(=O)Nc2ccccc2)c(-c2cccc(OCCCCc3cn(CCCCCCCNc4cccc5c4C(=O)N(C4CCC(=O)NC4=O)C5=O)nn3)c2)c(-c2ccc(F)cc2)n1CC[C@@H](O)C[C@@H](O)CC(=O)O` (stereo partly drawn), the half-maximal degradation concentration (DC50) in assay [2] amounted to 300 nM. The result in assay [4] and in assay [5] was Active.

On to `CC(C)c1c(C(=O)Nc2ccccc2)c(-c2cccc(OCCCc3cn(CCCCCCNc4cccc5c4C(=O)N(C4CCC(=O)NC4=O)C5=O)nn3)c2)c(-c2ccc(F)cc2)n1CC[C@@H](O)C[C@@H](O)CC(=O)O` (stereo partly drawn), for which the half-maximal degradation concentration (DC50) in assay [2] turned out to be 400 nM. For the same compound, the result in assay [4] and in assay [5] was Active.

As for `C#CCCCCCOc1cccc(-c2c(C(=O)Nc3ccccc3)c(C(C)C)n(CC[C@@H](O)C[C@@H](O)CC(=O)O)c2-c2ccc(F)cc2)c1`, in assay [1], the outcome was inactive.

`CC(C)c1c(C(=O)Nc2ccccc2)c(-c2ccccc2)c(-c2ccc(F)cc2)n1CC[C@@H](O)C[C@@H](O)CC(=O)O`: the fold change (FC) in assay [6] was found to be 108. For the same compound, the inhibition result in assay [7] is “Active”.

As to `CC(C)c1c(C(=O)Nc2ccccc2)c(-c2cccc(OCCCCc3cn(CCOCCOCCOCCNc4cccc5c4C(=O)N(C4CCC(=O)NC4=O)C5=O)nn3)c2)c(-c2ccc(F)cc2)n1CC[C@@H](O)C[C@@H](O)CC(=O)O` (stereo partly drawn), the DC50 in assay [2] is greater than 3000 nM.

Regarding `CC(C)c1c(C(=O)Nc2ccccc2)c(-c2cccc(OCCCCCc3cn(CCOCCOCCOCCNc4ccc5c(c4)C(=O)N(C4CCC(=O)NC4=O)C5=O)nn3)c2)c(-c2ccc(F)cc2)n1CC[C@@H](O)C[C@@H](O)CC(=O)O` (stereo partly drawn), the 50% degradation concentration (DC50) in assay [2] was greater than 3000 nM.

Consider `CC(C)c1c(C(=O)Nc2ccccc2)c(-c2cccc(OCCCCCCc3cn(CCCCCCCNc4cccc5c4C(=O)N(C4CCC(=O)NC4=O)C5=O)nn3)c2)c(-c2ccc(F)cc2)n1CC[C@@H](O)C[C@@H](O)CC(=O)O` (stereo partly drawn), for which, in assay [2], the DC50 was 300 nM.

By DC50 is commonly meant the midpoint of the concentration-degradation curve.

The record behind these values is ChEMBL document CHEMBL4602720, “Degradation versus Inhibition: Development of Proteolysis-Targeting Chimeras for Overcoming Statin-Induced Compensatory Upregulation of 3-Hydroxy-3-methylglutaryl Coenzyme A Reductase” (J Med Chem, 2020).
